Experiments:
Type in all cases: tissue-based
Rattus norvegicus = species: Rattus norvegicus; test: Selectivity ratio of Ki for DAT in Sprague-Dawley rat brain homogenate to Ki for SERT in Sprague-Dawley rat brain homogenate
How it was run: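 Ratio of DAT Ki to SERT Ki. DAT Ki came from [3H]WIN 35,428 displacement and SERT Ki from [3H]citalopram displacement, both in rat brain tissue. Each Ki is the mean ± SEM of three experiments run in triplicate.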

[1] = target: Sodium-dependent serotonin transporter (Rattus norvegicus, UniProt P31652); test: Displacement of [3H]Citalopram from SERT in Sprague-Dawley rat brain homogenate after 60 mins by scintillation counting analysis
Chain of Sodium-dependent serotonin transporter (P31652 whole entry): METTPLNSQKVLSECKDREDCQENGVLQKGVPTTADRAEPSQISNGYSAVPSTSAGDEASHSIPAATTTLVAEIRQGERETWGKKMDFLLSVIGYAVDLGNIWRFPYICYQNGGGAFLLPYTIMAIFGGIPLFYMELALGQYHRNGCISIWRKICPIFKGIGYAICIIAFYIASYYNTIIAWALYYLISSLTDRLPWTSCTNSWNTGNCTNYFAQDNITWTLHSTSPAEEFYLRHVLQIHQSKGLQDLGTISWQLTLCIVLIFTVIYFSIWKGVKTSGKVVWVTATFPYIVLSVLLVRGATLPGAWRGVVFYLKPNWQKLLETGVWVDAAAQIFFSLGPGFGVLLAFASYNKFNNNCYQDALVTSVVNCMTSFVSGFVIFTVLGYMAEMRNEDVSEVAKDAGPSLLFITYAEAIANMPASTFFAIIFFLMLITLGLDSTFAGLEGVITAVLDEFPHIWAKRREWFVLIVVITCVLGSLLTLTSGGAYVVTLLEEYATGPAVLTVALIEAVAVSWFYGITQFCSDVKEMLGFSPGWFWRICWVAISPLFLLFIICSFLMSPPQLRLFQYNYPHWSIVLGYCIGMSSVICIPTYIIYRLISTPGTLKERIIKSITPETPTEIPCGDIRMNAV
How it was run: (§1)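 Competitive binding in rat brain tissue: [3H]citalopram displaced from SERT, [3H]WIN 35,428 displaced from DAT. Ki values are the mean ± SEM of three experiments run in triplicate. Compounds tested mainly as hydrochloride salts, some as oxalate salts.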

[2] = target: Sodium-dependent dopamine transporter (Rattus norvegicus, UniProt P23977); test: Displacement of [3H]WIN 35,428 from DAT in Sprague-Dawley rat brain homogenate preincubated for 5 mins prior to radioligand addition measured after 1 hr by scintillation counting analysis; how it was run: as §1
Chain of Sodium-dependent dopamine transporter (P23977 whole entry): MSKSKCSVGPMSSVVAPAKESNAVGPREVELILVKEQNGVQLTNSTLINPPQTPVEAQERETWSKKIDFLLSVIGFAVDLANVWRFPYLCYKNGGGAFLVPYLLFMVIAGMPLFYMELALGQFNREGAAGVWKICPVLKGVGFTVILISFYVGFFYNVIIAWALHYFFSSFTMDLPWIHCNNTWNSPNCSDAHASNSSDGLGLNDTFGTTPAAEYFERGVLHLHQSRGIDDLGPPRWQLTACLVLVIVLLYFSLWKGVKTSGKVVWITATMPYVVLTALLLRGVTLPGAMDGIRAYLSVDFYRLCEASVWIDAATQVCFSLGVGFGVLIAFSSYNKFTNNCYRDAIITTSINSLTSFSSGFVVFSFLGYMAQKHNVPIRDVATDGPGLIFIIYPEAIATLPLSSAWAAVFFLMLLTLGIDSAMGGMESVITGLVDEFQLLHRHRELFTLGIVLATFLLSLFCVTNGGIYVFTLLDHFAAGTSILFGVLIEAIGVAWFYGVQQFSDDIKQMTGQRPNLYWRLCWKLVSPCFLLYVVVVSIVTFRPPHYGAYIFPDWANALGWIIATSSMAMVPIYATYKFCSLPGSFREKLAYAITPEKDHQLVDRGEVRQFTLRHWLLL

SMILES | Ratio Ki (Rattus norvegicus) | Ki [1] [nM] | Ki [2] [nM]
CN1CC(OCc2ccc(Cl)c(Cl)c2)(c2ccc(Cl)c(Cl)c2)C1 | 340 | 1.3 | 436
Clc1ccc(COC2(c3ccc(Cl)cc3)CNC2)cc1 | 1100 | 3.5 | 3830
Clc1ccc(C2(OCc3ccccc3)CNC2)cc1Cl | 6.3 | 208 | 1300
CN1CC(OCc2ccc(Cl)c(Cl)c2)(c2ccc(Cl)cc2)C1 | 330 | 3 | 976
CN1CC(OCc2ccccc2)(c2ccc(Cl)cc2)C1 | 36 | 39 | 1410
Clc1ccc(C2(OCc3ccc(Cl)c(Cl)c3)CNC2)cc1 | 470 | 8.1 | 3770
c1ccc(COC2(c3ccccc3)CNC2)cc1 | 4 | 1230 | 4860
CN1CC(OCc2ccccc2)(c2ccc(Cl)c(Cl)c2)C1 | 27 | 23 | 620
CN1CC(OCc2ccc(Cl)c(Cl)c2)(c2ccccc2)C1 |  | 1 | 
CN1CC(OCc2ccc(Cl)cc2)(c2ccccc2)C1 | 980 | 4 | 3910
Clc1ccc(COC2(c3ccccc3)CNC2)cc1 | 1.4 | 2590 | 3610
Clc1ccc(COC2(c3ccc(Cl)c(Cl)c3)CNC2)cc1Cl | 870 | 4.2 | 3670
Clc1ccc(COC2(c3ccc(Cl)c(Cl)c3)CNC2)cc1 | 1000 | 2.9 | 3020
CN1CC(OCc2ccc(Cl)cc2)(c2ccc(Cl)c(Cl)c2)C1 | 630 | 4.8 | 2290
Clc1ccc(C2(OCc3ccccc3)CNC2)cc1 | 3.9 | 825 | 3180
Clc1ccc(COC2(c3ccccc3)CNC2)cc1Cl | 390 | 7.3 | 2820
CN1CC(OCc2ccc(Cl)cc2)(c2ccc(Cl)cc2)C1 | 490 | 7.8 | 2030
CN1CC(OCc2ccccc2)(c2ccccc2)C1 | 24 | 73 | 1730
